Where two headings read alike, the source gives them in different places.
Assays:
[1] = 0.6 mg single subcutaneous dose, other clinical trials; ref not given; cited from earlier work
healthy volunteers [2] = assay: Antidasiglucagon antibody assessment; parameters: species or system human; conditions: in vivo
[3] = cited from earlier work
plasma glucose [4] = conditions: following insulin-induced hypoglycemia; cited from earlier work
healthy volunteers [5] = assay: Concentration-QTc analysis, linear mixed-effects model; format: in vivo, human; conditions: not significant at the 0.1 level
[6] = Pharmacokinetics of dasiglucagon in plasma after IV or SC dosing, Phase I trial; format: in vivo, human
Summary of the method: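 Single IV doses of 0.03, 0.1, 0.3, 0.6 or 1.5 mg from a 4 mg/mL solution diluted with vehicle, after a fast of ≥8 h. One cohort got 0.6 mg SC into the abdomen by prefilled syringe. Plasma sampled over 4 h (IV) or 5 h (SC). Dose proportionality by log–log power-model regression (90% CI of slope). Absolute bioavailability from a linear model of AUC, SC versus IV 0.6 mg.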

dogs = conditions: cardiovascular telemetry; nonclinical studies, ref not given; cited from earlier work
healthy volunteers [7] = assay: Cardiac repolarization: by-time point analysis of QTcF; format: in vivo, human; conditions: least squares mean
Summary of the method: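 Single IV dose of test compound or placebo. Continuous Holter 12-lead ECG with supine rest ≥15 min. Extractions at 45, 30 and 15 min predose and at 5–240 min and 24 h postdose, up to 10 nonoverlapping 10-s replicates per point. Lead II was primary. QTcF=QT/RR^1/3. Analysed in a linear mixed-effects model on ΔQTcF (fixed: time, treatment, interaction; baseline covariate), placebo pooled.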

healthy volunteers [8] = format: in vivo, human
Summary of the method: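 Single IV (0.03–1.5 mg) or SC (0.6 mg) dose, or IV placebo. Safety was monitored throughout the study by AE recording, vital signs, clinical laboratory tests, physical examination, 12-lead ECG and injection-site reaction checks. TEAEs were tallied per participant by treatment.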

plasma glucose [9] = assay: Plasma glucose response; format: in vivo, human
healthy volunteers [10] = assay: Concentration-QTc analysis, Emax model; format: in vivo, human; conditions: for ΔΔQTcF estimate at geometric mean Cmax: Emax model prediction, mean (90% CI)
Summary of the method: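 Placebo-adjusted ΔQTcF for each subject and time point = individual ΔQTcF minus the estimated time effect at that point. ΔΔQTcF predicted at the geometric mean peak concentration per dose.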

healthy volunteers [11] = format: in vivo, human; remark: listed apart in the source
[12] = test system: 8 different human cardiac ion channels (including human ether-a-go-go related gene [hERG]); conditions: 8 channels including hERG; nonclinical studies, ref not given; cited from earlier work

CC(C)C[C@H](NC(=O)[C@H](Cc1c[nH]c2ccccc12)NC(=O)[C@H](CCCCN)NC(=O)[C@@H](NC(=O)[C@H](Cc1ccccc1)NC(=O)[C@H](CCC(=O)O)NC(=O)[C@H](CCC(=O)O)NC(=O)[C@H](C)NC(=O)[C@H](CCCNC(=N)N)NC(=O)[C@H](C)NC(=O)C(C)(C)NC(=O)[C@H](CC(=O)O)NC(=O)[C@H](CC(C)C)NC(=O)[C@H](Cc1ccc(O)cc1)NC(=O)[C@H](CCCCN)NC(=O)[C@H](CO)NC(=O)[C@H](Cc1ccc(O)cc1)NC(=O)[C@H](CC(=O)O)NC(=O)[C@H](CO)NC(=O)[C@@H](NC(=O)[C@H](Cc1ccccc1)NC(=O)[C@@H](NC(=O)CNC(=O)[C@H](CCC(N)=O)NC(=O)[C@H](CO)NC(=O)[C@@H](N)Cc1c[nH]cn1)[C@@H](C)O)[C@@H](C)O)C(C)C)C(=O)N[C@@H](CCC(=O)O)C(=O)N[C@@H](CO)C(=O)N[C@H](C(=O)O)[C@@H](C)O [dasiglucagon]
maximum concentrations observed in any clinical trial [1]: 5000 to 6000 pmol/L
cross-reactivity of antibodies to endogenous glucagon (healthy volunteers [2]): no cross-reactivity
stability in aqueous solutions [3]: stable in aqueous solutions
Median time to plasma glucose recovery vs reconstituted lyophilized glucagon (plasma glucose [4]): comparable
treatment effect-specific intercept (healthy volunteers [5]): 0.8 ms
dose proportionality of AUC and Cmax ([6]; IV dose cohorts 0.03 to 1.5 mg, power model): dose-proportional
half-life ([6]; human, plasma, iv): ~18 min
Cmax ([6]; human, plasma, iv, 0.03 mg): 0.568 nM
Cmax ([6]; human, plasma, iv, 0.1 mg): 2.39 nM
Cmax ([6]; human, plasma, iv, 0.3 mg): 6.46 nM
AUC(0-inf) ([6]; human, plasma, iv, 0.6 mg): 4.63 nM·h
Cmax ([6]; human, plasma, iv, 0.6 mg): 10.2 nM
Cmax ([6]; human, plasma, iv, 1.5 mg): 57.9 nM
AUC(0-inf) ([6]; human, plasma, sc, 0.6 mg): 2.36 nM·h
AUC(0-t) ([6]; human, plasma, sc, 0.6 mg): 2.36 nM·h
Cmax ([6]; human, plasma, sc, 0.6 mg): 1.53 nM
bioavailability ([6]; human, plasma, sc, 0.6 mg): ~51%
half-life ([6]; human, plasma, sc, 0.6 mg): ~30 min
potential for QTc prolongation in dogs (dogs): no potential for QTc prolongation
Mean ΔΔQTcF (healthy volunteers [7]; IV 0.03 mg, 40 minutes postdose): -3.4 ms
Mean ΔΔQTcF (healthy volunteers [7]; IV 0.1 mg, 180 minutes postdose): 12.3 ms
participants who experienced nausea (healthy volunteers [8]; 0.6 mg SC cohort): 4 out of 6
participants who vomited (healthy volunteers [8]; 0.6 mg SC cohort): 3 out of 6
dizziness (healthy volunteers [8]; SC and IV dasiglucagon cohorts): 2 participants
extravasation (healthy volunteers [8]; SC and IV dasiglucagon cohorts): 2 participants
headache (healthy volunteers [8]; SC and IV dasiglucagon cohorts): 2 participants
nausea (healthy volunteers [8]; SC and IV dasiglucagon cohorts): 9 participants
vomiting (healthy volunteers [8]; SC and IV dasiglucagon cohorts): 4 participants
ECG-related TEAEs or TEAEs in the system organ class cardiac disorders (healthy volunteers [8]; all cohorts): no ECG-related TEAEs
participants reporting treatment-emergent AEs (TEAEs) (healthy volunteers [8]; all dasiglucagon cohorts, 14 out of 42): 33.3%
effect on vital signs or safety laboratory parameters (healthy volunteers [8]; in vivo): No effect
injection site reactions (healthy volunteers [8]; spontaneous pain (0.1 mg IV), hematoma (0.6 mg SC), both mild): Two injection site reactions
Median time to Cmax, glucose (plasma glucose [9]; IV 0.03 mg): 17.5 min
mean maximum glucose concentration (Cmax, glucose) (plasma glucose [9]; IV 0.03 mg, healthy volunteers): 135 mg/dL
Median time to Cmax, glucose (plasma glucose [9]; IV 1.5 mg): 42.5 min
mean maximum glucose concentration (Cmax, glucose) (plasma glucose [9]; IV 1.5 mg, healthy volunteers): 160 mg/dL
plasma glucose level after subcutaneous dosing (plasma glucose [9]; SC 0.6 mg, healthy volunteers): 172 mg/dL
Emax (maximum estimated effect on ΔΔQTcF) (healthy volunteers [10]; Emax model, all IV data, P = 0.0137): 3.6 ms
treatment effect–specific intercept (healthy volunteers [10]; Emax model, not significant at the 0.1 level): -0.44 ms
ΔΔQTcF estimate at geometric mean Cmax (healthy volunteers [10]; IV 0.03 mg, n = 36 overall): 1.61 ms
ΔΔQTcF estimate at geometric mean Cmax (healthy volunteers [10]; IV 0.1 mg): 2.61 ms
ΔΔQTcF estimate at geometric mean Cmax (healthy volunteers [10]; IV 0.3 mg): 2.93 ms
ΔΔQTcF estimate at geometric mean Cmax (healthy volunteers [10]; IV 0.6 mg): 3.01 ms
ΔΔQTcF estimate at geometric mean Cmax (healthy volunteers [10]; IV 1.5 mg): 3.13 ms
EC50 (healthy volunteers [10]; read-out: amount that produces half the effect of Emax, Emax model, plasma concentration, not significant at the 0.1 level): 0.426 nM
Mean ΔΔHR (healthy volunteers [11]; IV 0.03 mg, 5 minutes postdose (lowest value)): –7.0 bpm
Mean ΔΔHR (healthy volunteers [11]; IV 0.6 mg, 24 hours postdose (highest value)): 7.5 bpm
effect on PR interval (healthy volunteers [11]; IV 0.03 to 1.5 mg): did not have a clinically relevant effect
effect on QRS duration (healthy volunteers [11]; IV 0.03 to 1.5 mg): did not have a clinically relevant effect
mean placebo-corrected change from baseline in heart rate (ΔΔHR) (healthy volunteers [11]; all studied IV doses 0.03 to 1.5 mg): < 10 bpm
effect on human cardiac ion channels in vitro [12]: no effect

Source: article PMC9026613 (Current Therapeutic Research, Clinical and Experimental, 2022)
